Data published in PubChem BioAssay AID488976 (Southern Research Specialized Biocontainment Screening …, 2010).
Activity calls are given as the source filed them.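 The calls were made as follows: active = cell viability under 70% at any tested concentration, a measure not printed in our tables; inactive = the rest.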

Test system: HEp-2 viability, ATP luminescence
Experiment: viability loss in uninfected HEp-2 cells – cell-based, ATP luminescence, purified and synthesized compounds, cytotoxicity control for RSV inhibitor project, dose response (AID 488976)
Method in brief: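 Material: HEp-2 cells without virus | Medium: DMEM/F12 | Doses: 8-point twofold dilution series, 50 to 0.39 µM final, 0.5% DMSO | Incubation: Six-day compound exposure of cells at 37 °C | Detection: Luminescent CellTiter-Glo signal | Measure: % viability versus median cell-only signal, CC50 via 4-parameter fit | Controls: Cell-only wells without compound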

Structure (SMILES) | CC50
Cc1ccc(NC(=O)C2CCCN2S(C)(=O)=O)c(C)c1 (configuration not stated) | > 50 µM (inactive)
Cc1ccc(NC(=O)C2CCCN2C(=O)c2cccc3cccnc23)c(C)c1 (configuration not stated) | > 50 µM (inactive)
CSc1ncccc1C(=O)Nc1nc(C)cs1 | > 50 µM (inactive)
Cc1ccc(NC(=O)C2CCCN2S(=O)(=O)c2cccc3cccnc23)c(C)c1 (configuration not stated) | 40.5 µM
Cc1ccc(NC(=O)[C@@H]2CCCN2S(=O)(=O)c2cccc3cccnc23)c(C)c1 | 38.9 µM
Cc1ccc(NC(=O)C2CCCN2S(=O)(=O)c2ccc3ncccc3c2)c(C)c1 (configuration not stated) | > 50 µM (inactive)
Cc1ccc(NC(=O)CNS(=O)(=O)c2cccc3cccnc23)c(C)c1 | > 50 µM (inactive)
Cc1ccc(NC(=O)[C@H]2CCCN2S(=O)(=O)c2cccc3cccnc23)c(C)c1 | 38 µM
Cc1csc(NC(=O)c2cccnc2)n1 | > 50 µM (inactive)
Cc1ccc(NC(=O)C2CCCN2S(=O)(=O)c2ccccc2)c(C)c1 (configuration not stated) | > 50 µM (inactive)
Cc1ccc(NC(=O)C2CCCN2Cc2cccc3cccnc23)c(C)c1 (configuration not stated) | 13.3 µM
Cc1ccc(NC(=O)C2CCCN2S(=O)(=O)c2cccc3ccccc23)c(C)c1 (configuration not stated) | 17.8 µM
CSc1ncccc1C(=O)Nc1nc(C(C)(C)C)cs1 | 28.7 µM
Cc1ccc(NC(=O)C2CCCN2C(=O)c2ccccc2)c(C)c1 (configuration not stated) | > 50 µM (inactive)
Cc1ccc(NC(=O)C2CCCN2S(=O)(=O)c2cccc3cnccc23)c(C)c1 (configuration not stated) | > 50 µM (inactive)
O=C(Nc1ccc(C(F)(F)F)cc1[N+](=O)[O-])O[C@H]1[C@H](Cc2ccccc2)NS(=O)(=O)[C@H]2C[C@@H]3C=C[C@]12O3 | 22.1 µM
Cc1ccc(NC(=O)C(C)NS(=O)(=O)c2cccc3cccnc23)c(C)c1 (configuration not stated) | > 50 µM (inactive)
